# Calls of active or inactive are those of the source. No cut-off for these calls is given here.
# Assays:
# [1] = molecular target: T1, Peroxisome proliferator-activated receptor alpha (Homo sapiens, UniProt Q07869); test: Transactivation of human PPARalpha expressed in human HepG2 cells co-transfected with PPRE3-TK-Luc by luciferase reporter gene assay; type: cell-based
# T1 sequence (Q07869 whole entry): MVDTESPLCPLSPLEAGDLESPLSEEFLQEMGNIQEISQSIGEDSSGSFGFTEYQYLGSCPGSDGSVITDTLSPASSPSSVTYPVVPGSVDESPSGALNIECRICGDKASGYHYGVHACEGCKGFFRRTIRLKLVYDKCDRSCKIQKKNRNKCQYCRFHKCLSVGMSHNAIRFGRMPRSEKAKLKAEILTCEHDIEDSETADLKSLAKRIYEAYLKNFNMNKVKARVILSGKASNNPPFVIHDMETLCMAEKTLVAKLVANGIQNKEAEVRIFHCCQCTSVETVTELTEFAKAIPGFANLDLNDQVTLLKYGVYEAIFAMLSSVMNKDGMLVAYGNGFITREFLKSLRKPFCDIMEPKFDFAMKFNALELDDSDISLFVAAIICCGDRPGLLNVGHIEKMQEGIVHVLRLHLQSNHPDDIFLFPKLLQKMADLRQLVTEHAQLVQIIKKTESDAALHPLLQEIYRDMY
# [2] = molecular target: T2, Peroxisome proliferator-activated receptor alpha (Homo sapiens) (UniProt Q07869); test: Transactivation of human PPARalpha expressed in human HepG2 cells co-transfected with PPRE3-TK-Luc by luciferase reporter gene assay relative to WY14643; type: cell-based
# T2 sequence (whole entry): T1 sequence (Q07869 whole entry)
# In short: (§1)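 Same HepG2 hPPARα or hPPARγ / PPRE3-TK-luc luciferase transactivation assay. Efficacy expressed as percent of maximal response, normalized to 100% for the reference agonist: WY-14643 for α, rosiglitazone for γ.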
# [3] = molecular target: T3, Peroxisome proliferator-activated receptor gamma (Homo sapiens, UniProt P37231); test: Transactivation of human PPARgamma expressed in human HepG2 cells co-transfected with PPRE3-TK-Luc by luciferase reporter gene assay; type: cell-based
# T3 sequence (P37231 whole entry): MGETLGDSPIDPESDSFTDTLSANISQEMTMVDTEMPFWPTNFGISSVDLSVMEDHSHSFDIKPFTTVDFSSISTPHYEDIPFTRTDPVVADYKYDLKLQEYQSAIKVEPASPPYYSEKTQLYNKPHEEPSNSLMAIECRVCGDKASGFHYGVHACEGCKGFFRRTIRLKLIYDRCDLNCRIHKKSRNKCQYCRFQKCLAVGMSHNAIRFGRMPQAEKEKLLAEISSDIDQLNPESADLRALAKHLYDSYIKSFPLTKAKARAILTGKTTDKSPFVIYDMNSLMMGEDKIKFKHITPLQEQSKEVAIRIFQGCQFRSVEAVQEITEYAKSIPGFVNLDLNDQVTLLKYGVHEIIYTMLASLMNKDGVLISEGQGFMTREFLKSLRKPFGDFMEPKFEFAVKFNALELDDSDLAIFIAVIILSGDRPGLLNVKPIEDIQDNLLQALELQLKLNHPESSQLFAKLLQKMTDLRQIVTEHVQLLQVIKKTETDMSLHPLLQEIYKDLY
# In short: (§2)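 HepG2 cells transfected with pSG5 vector carrying hPPARα, hPPARγ or hPPARδ cDNA, co-transfected with PPRE3-TK-luc. Firefly luciferase activity measured with a commercial kit. β-galactosidase activity read on an ELISA reader. Controls: WY14643 (α), rosiglitazone (γ), GW501516 (δ).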
# [4] = molecular target: T4, Peroxisome proliferator-activated receptor gamma (Homo sapiens) (UniProt P37231); test: Transactivation of human PPARgamma expressed in human HepG2 cells co-transfected with PPRE3-TK-Luc by luciferase reporter gene assay relative to Rosiglitazone; type: cell-based; in short: as §1
# T4 sequence (whole entry): T3 sequence (P37231 whole entry)
# [5] = molecular target: T5, Peroxisome proliferator-activated receptor delta (Homo sapiens) (UniProt Q03181); test: Transactivation of human PPARdelta expressed in human HepG2 cells co-transfected with PPRE3-TK-Luc by luciferase reporter gene assay; type: cell-based; in short: as §2
# T5 sequence (whole entry): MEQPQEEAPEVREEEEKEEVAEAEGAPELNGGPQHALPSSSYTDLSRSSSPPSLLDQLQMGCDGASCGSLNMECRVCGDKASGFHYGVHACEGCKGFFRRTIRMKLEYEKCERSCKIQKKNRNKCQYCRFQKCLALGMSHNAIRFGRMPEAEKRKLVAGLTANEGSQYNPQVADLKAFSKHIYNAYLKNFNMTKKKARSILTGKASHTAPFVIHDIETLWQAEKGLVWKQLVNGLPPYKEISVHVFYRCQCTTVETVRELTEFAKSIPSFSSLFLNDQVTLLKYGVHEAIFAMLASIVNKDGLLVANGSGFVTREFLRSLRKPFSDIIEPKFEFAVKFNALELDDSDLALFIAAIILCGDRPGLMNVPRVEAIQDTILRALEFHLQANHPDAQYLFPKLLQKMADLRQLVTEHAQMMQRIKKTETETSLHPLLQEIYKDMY
# [6] = tested on: Mus musculus; test: Reduction in serum triglyceride level in Swiss albino mouse at 10 mg/kg, po administered for 6 days relative to control; type: functional; set-up: scale not given: the % may be the effect or the level left
# In short: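 Male Swiss albino mice aged 6–8 weeks were given 10 mg/kg/day orally for 6 days. Serum triglyceride was expressed as % change versus vehicle controls, mean of n = 6.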
# [7] = tested on: Mus musculus; test: Antihyperglycemic activity in db/db mouse assessed as reduction in glucose level at 3 mg/kg/day, po administered for 6 days relative to control; type: functional; set-up: scale not given: the % may be the effect or the level left
# In short: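 Male db/db mice aged 6–8 weeks were dosed orally once daily for 6 days. Plasma glucose was then measured and expressed as % change versus vehicle-treated controls.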
SMILES,EC50 [1] [nM],Emax [2] [%],EC50 [3] [nM],Emax [4] [%],Activity [5],Activity [6] [%],Activity [7] [%]
CCO[C@@H](Cc1ccc(OCCc2ccc(OS(C)(=O)=O)cc2)cc1)C(=O)O [TESAGLITAZAR],–,–,–,–,–,–,55
CCO[C@@H](Cc1ccc(OCc2nc(-c3cccs3)oc2C)cc1)C(=O)O,0.026,134,0.0015,107,inactive,72,–
CCO[C@@H](Cc1ccc(OCc2nc(-c3sccc3C)oc2C)cc1)C(=O)O,–,106,0.0003,88,inactive,72,–
CCO[C@@H](Cc1ccc(OCCc2nc(-c3cccs3)oc2C)cc1)C(=O)O,0.1,126,0.05,104,inactive,78,–

# Further compounds by falling EC50 [3], results first:
EC50 [1] [nM],Emax [2] [%],EC50 [3] [nM],Emax [4] [%],Activity [5],SMILES,Activity [6] [%],Activity [7] [%]
22,–,4.5,–,inactive,CCO[C@@H](Cc1ccc(OCCc2nc(-c3ccc(-c4ccccc4)s3)oc2C)cc1)C(=O)O,62,–
20,93,3,104,inactive,CCO[C@@H](Cc1ccc(OCc2nc(-c3ccc(-c4ccccc4)s3)oc2C)cc1)C(=O)O,57,–
3,147,2.7,99,inactive,CCO[C@@H](Cc1ccc(OCc2nc(-c3ccsc3)oc2C)cc1)C(=O)O,70,–
1.9,114,0.6,87,inactive,CCO[C@@H](Cc1ccc(OCCc2nc(-c3ccsc3)oc2C)cc1)C(=O)O,62,–
–,151,0.0002,120,inactive,CCO[C@@H](Cc1ccc(OCc2nc(-c3ccc(C)s3)oc2C)cc1)C(=O)O,69,67
–,96,0.0001,192,inactive,CCO[C@@H](Cc1ccc(OCCc2nc(-c3sccc3C)oc2C)cc1)C(=O)O,67,–

# Source: ChEMBL document CHEMBL1811848 (Bioorg Med Chem Lett, 2011)
